# Experimental data gathered from unrelated publications.
# Protocols differ between the studies behind these lines.
# Target: Cyclin-dependent kinase 17 (CDK17, Homo sapiens, UniProt Q00537)
SMILES,observed,method,tested at,remaining binding [%]
CN1CCN(c2cnc3c(C4CCN(C(=O)c5ccc(OC(F)(F)F)cc5N)CC4)ncnc3c2)CC1,cell-free assay,competition with immobilised ligand,1 µM,93
CCN1CCN(Cc2ccc(C(=O)Nc3ccc(C)c(Oc4ccc5c(c4)CC(=O)N5)c3)cc2C(F)(F)F)CC1,binding,competition with immobilised ligand,1 µM,100
Nc1ncc2c(n1)-c1c([nH]c3ccc(C#CC4CC4)cc13)CCCC2,binding,competition with immobilised ligand,1 µM,85
COc1cccc(CNC(=O)c2nc3scc(COCc4ccc(C(=O)O)cc4)c3c(=O)[nH]2)c1,cell-free assay,competition with immobilised ligand,1 µM,87.8
O=C(NCCCN1CCOCC1)c1ccc(Nc2nccc(-c3cc4ccccc4s3)n2)cc1,binding,competition with immobilised ligand,1 µM,63
CN(C)c1ncc(F)c(-c2cnn3ncccc23)n1,binding,,1 µM,97
C[C@@]1(Cc2ccc(C#N)cc2)C(=O)N(c2cc(Cl)cc(Cl)c2)c2ncc(C(=O)NC3(c4nc(C5CCC5)no4)CC3)n21,cell-free assay,competition with immobilised ligand,1 µM,100
Cc1cnc(Nc2ccc(C(=O)N3CCC(N4CCCC4)CC3)cc2)nc1-c1cc2ccccc2s1,binding,competition with immobilised ligand,1 µM,9.2
C[C@H]1CCN(c2nccc(-c3cnn4ncccc34)n2)C1,binding,,1 µM,0
C[C@@H](c1ccc(-n2cnc3c(N)ncnc32)cc1)N1CCc2nn(C)c(Cc3ccccc3)c2C1=O,binding,competition with immobilised ligand,0.1 µM,91
O=c1nc(-c2ccccn2)sc2ccccc12,binding,competition with immobilised ligand,1 µM,100
COc1ncc2cc3ccccc3nc2c1C#N,cell-free assay,competition with immobilised ligand,5 µM,100
O=C(c1ccc(Nc2nccc(-c3cc4ccccc4s3)n2)cc1)N1CCC(N2CCCC2)CC1,binding,competition with immobilised ligand,1 µM,64
CC1CCCN1c1nccc(-c2cnn3ncccc23)n1 (stereo not drawn),binding,,1 µM,100
CNC(=O)[C@@H]1CC[C@@H](n2c(-c3ccc4cnccc4c3)nc3ccc(C(=O)NCc4cccc(C(N)=O)c4)cc32)C1,binding,competition with immobilised ligand,1 µM,93
CN(C)c1nccc(-c2cnn3ncccc23)n1,binding,,1 µM,100
O=C(Nc1c[nH]nc1C(=O)NC1CCNCC1)c1cc(F)cc(F)c1,binding,competition with immobilised ligand,1 µM,20
CN(C)C(=O)Cn1cc(-c2nc(C3(c4ccc(-c5cnc(N)nc5)cc4)CC3)no2)cn1,cell-free assay,competition with immobilised ligand,1 µM,100
N[C@@H]1CCN(c2nccc(-c3cnn4ncccc34)n2)C1,binding,,1 µM,100
Cc1noc([C@H]2C[C@@H](c3ccc(C(F)(F)F)cc3)CN(C(=O)N3CCS(=O)(=O)C3)C2)n1,cell-free assay,competition with immobilised ligand,1 µM,100
CN(C)c1nccc(-c2cnc3ncccn23)n1,binding,,1 µM,84
